Laboratory results taken from article PMC3058505 (Hepatology (Baltimore, Md.), 2010).
Where a name gives a salt, the structure may show the parent alone.

Legend:
[1] = test system: HCV NS5A and core protein in NS or FL replicons; assay: Western blot of HCV proteins in NS and FL replicons; type: cell-based, hepatitis C virus; details: biliverdin 20 µM, BR 200 µM or FeCl2 100 µM for 24 h; both replicon lines
How it was run: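 Log-phase NS (Huh5-15) or FL (Huh7.5 Con1) replicon cells were treated for 24 h. BV and BR were dissolved in 0.2 N NaOH, with vehicle controls. Cells were then lysed and analysed by Western blot with enhanced chemiluminescence detection. Band intensities were quantified by densitometry.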

[2] = test system: HCV replication in Huh5-15NS replicon; assay: HCV replication in non-structural; type: cell-based, hepatitis C virus; details: for Relative [HCV] [ΔCΤ]: Huh5-15NS, control = 1.0
How it was run: (§1)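 Log-phase replicon cells were incubated overnight with hemin (0, 5, 10 or 20 µM) or control vehicle. Cells were Huh7.5FL (full-length Con1) or Huh5-15NS (subgenomic). Relative HCV RNA was found by real-time RT-PCR with the comparative cycle threshold (ΔCT) method and normalised to vehicle control = 1.0. Each value is the mean of four determinations.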

[3] = test system: HCV replication in Huh7.5FL Con1 replicon; assay: HCV replication in full-length; type: cell-based, hepatitis C virus; details: for Relative [HCV] [ΔCΤ]: Huh7.5FL, control = 1.0
How it was run: as §1

[4] = target: HCV NS3/4A protease (recombinant) (Hepatitis C virus genotype 1b, UniProt O92972); assay: SensoLyte 620 HCV Protease Assay with recombinant NS3/4A protease; type: biochemical
[5] = test system: J6/JFH infectious HCV in Huh7.5 cells; assay: J6/JFH HCV infection of Huh7.5 cells; type: cell-based, hepatitis C virus; details: BV 20–200 µM, 72 h; HCV polyvalent sera immunoreactivity and HCV RNA
How it was run: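 Huh7.5 cells were inoculated with infectious J6/JFH HCV and passed. They were then treated with BV at 0, 20 or 200 µM for 72 h. Cells were fixed in absolute methanol, washed in PBS and stained with genotype 2A polyvalent human serum. Detection used an anti-human alkaline phosphatase conjugate and photomicroscopy. HCV RNA was measured by ΔCT real-time RT-PCR, 3–5 determinations per group, mean ± SEM.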

[6] = target: endogenous NS3/4A protease from replicon microsomes (Hepatitis C virus genotype 1b, UniProt Q9WMX2); type: biochemical
[7] = test system: replicon cells; assay: Proliferation and cytotoxicity assays; type: cell-based, human; details: medium containing 5 or 10% FBS
[8] = test system: HCV replication in FL or NS replicons; type: cell-based, hepatitis C virus; details: 50 or 100 µM BV overnight with α-interferon
How it was run: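 Cell lines were Huh7.5 cells with full-length Con1 replicons (FL) and Huh5-15 cells with subgenomic replicons (NS). They received α-interferon alone or with BV. BV was dissolved in 0.2 N NaOH, and controls got the same NaOH volume. HCV RNA was measured by real-time RT-PCR using the comparative cycle threshold (ΔCT) method. Values are mean ± SEM of 3 determinations per point.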

Sequence of HCV NS3/4A protease (recombinant) (O92972 1013-1207, looked up, natural form): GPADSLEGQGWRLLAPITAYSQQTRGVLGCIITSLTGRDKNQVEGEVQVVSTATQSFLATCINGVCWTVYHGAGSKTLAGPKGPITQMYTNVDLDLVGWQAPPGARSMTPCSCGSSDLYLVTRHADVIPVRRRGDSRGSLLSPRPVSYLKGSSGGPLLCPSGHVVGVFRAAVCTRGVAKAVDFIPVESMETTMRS
Sequence of endogenous NS3/4A protease from replicon microsomes (Q9WMX2 1027-1657): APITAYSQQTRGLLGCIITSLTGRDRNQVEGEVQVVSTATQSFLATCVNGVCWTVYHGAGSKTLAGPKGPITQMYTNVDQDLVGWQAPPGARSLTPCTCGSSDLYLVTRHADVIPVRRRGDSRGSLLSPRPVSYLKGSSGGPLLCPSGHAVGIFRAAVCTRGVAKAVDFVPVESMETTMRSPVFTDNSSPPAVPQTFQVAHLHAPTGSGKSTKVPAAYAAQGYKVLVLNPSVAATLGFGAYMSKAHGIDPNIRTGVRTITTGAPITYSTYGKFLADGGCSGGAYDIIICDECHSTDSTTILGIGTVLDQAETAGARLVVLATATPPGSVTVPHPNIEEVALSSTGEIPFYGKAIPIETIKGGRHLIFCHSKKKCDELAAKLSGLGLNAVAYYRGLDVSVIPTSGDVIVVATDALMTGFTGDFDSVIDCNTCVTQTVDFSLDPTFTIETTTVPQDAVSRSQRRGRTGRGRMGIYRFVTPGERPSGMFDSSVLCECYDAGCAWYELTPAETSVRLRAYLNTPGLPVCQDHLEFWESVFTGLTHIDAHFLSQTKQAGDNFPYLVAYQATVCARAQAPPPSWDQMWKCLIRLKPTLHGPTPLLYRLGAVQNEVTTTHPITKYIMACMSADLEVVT
Sequence of endogenous NS3/4A protease from replicon microsomes (Q9WMX2 1658-1711): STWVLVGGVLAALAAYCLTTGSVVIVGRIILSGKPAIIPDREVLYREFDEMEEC

## [Cl][Fe][Cl] [FeCl2]
[1]
  Effect on HCV protein expression by Western blot: decreased NS5A and core protein

## hemin [Heme]
[2]; heme 5 uM overnight
  Relative [HCV] [ΔCΤ]: 0.27
[2]; heme 10 uM overnight
  Relative [HCV] [ΔCΤ]: 0.09
[2]; heme 20 uM overnight
  Relative [HCV] [ΔCΤ]: 0.03
[2]; NS replicon, overnight incubation with hemin
  Lowest level at which antiviral effect is apparent: 5 µM
[3]; FL replicon, overnight incubation with hemin
  Lowest level at which antiviral effect is apparent: 5 µM
[3]; heme 5 uM overnight
  Relative [HCV] [ΔCΤ]: 0.22
[3]; heme 10 uM overnight
  Relative [HCV] [ΔCΤ]: 0.08
[3]; heme 20 uM overnight
  Relative [HCV] [ΔCΤ]: 0.04

## C=CC1=C(C)/C(=C/C2=NC(=C\c3[nH]c(/C=C4\NC(=O)C(C)=C4C=C)c(C)c3CCC(=O)O)/C(CCC(=O)O)=C2C)NC1=O [Biliverdin, biliverdin-IX-α hydrochloride]
[4]
  Ki: 600 nM
[4]; Lineweaver-Burk plots
  Mode of inhibition of NS3/4A protease: mixed competitive and non-competitive inhibition
[4]; assays in the presence of both BV and #25346
  Effect of BV combined with #25346 on protease activity: additive effect
[5]
  Effect on Huh7.5 cell infection with J6/JFH: markedly decreased
[6]
  Inhibition of endogenous NS3/4A protease: potently inhibited
[7]
  Effect on cellular proliferation or toxicity: no effect
[1]
  Effect on HCV protein expression by Western blot: decreased NS5A
[8]
  Effect on α-interferon antiviral activity: clear additive effect

## C=CC1=C(C)/C(=C/c2[nH]c(Cc3[nH]c(/C=C4\NC(=O)C(C)=C4C=C)c(C)c3CCC(=O)O)c(CCC(=O)O)c2C)NC1=O [BR, bilirubin]
[7]
  Effect on cellular proliferation or toxicity: no effect
[1]
  Effect on HCV protein expression by Western blot: decreased NS5A
